# MT1-MMP act inh: inhibitors of human MT1-MMP activation; HT1080 RFP-PRO-GFP cells, GFP/RFP ratio fluorescence, overnight; percent of plate control window, DMSO zero; GFP/RFP ratio change, % at 20 µM; 360,000 tested, 0.061% active; AID 651647;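 active means GFP/RFP ratio change of at least 30% with cell ATP level not reduced by more than half and red fluorescence within 50% of control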
#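 Compound: 20 µM single dose, 1% DMSO / System: HT1080 RFP-PRO-GFP cells / Controls: DMSO and RFP-L50D-GFP cell wells / Read-out basis: GFP/RFP fluorescence ratio / Schedule: overnight compound exposure at 37 °C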
# Tn7 DDE FP: inhibitors of Tn7 peptide binding to human fibrin DD(E); AID 720508; inhibition, % at 8.3 µM; P02675; 370,000 tested, 0.13% active; FP displacement of FITC-Tn7 peptide from fibrin DD(E); 0% = median of compound wells per plate;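 active means inhibition above the mean of compounds falling within the control limits plus 3 SD of them, cut at about 14% in these data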;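 further: 0% = plate median of compound wells and 100% = 10 µM Aha-Tn7 peptide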
# Target sequence (P02675 whole entry, looked up): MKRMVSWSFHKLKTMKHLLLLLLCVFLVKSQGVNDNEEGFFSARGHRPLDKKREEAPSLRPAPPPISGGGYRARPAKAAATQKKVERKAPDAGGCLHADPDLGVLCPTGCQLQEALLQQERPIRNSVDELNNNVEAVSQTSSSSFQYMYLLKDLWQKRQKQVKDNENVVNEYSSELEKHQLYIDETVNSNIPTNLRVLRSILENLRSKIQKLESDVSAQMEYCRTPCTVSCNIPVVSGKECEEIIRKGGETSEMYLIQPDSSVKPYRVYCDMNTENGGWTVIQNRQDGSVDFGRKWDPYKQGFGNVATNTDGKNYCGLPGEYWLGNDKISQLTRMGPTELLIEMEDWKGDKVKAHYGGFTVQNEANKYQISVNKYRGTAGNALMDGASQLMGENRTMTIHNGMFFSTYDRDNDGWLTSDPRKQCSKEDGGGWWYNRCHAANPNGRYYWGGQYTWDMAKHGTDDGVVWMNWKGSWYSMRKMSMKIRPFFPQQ
#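 Test system: human clot-derived fibrin DD(E) complex / Quantity: 2 µM final DD(E) protein / Incubation: 10 min plus 3 h, room temperature / Measured by: fluorescence polarization / Benchmarks: high control of 10 µM Aha-Tn7 peptide / Replicates: singlicate testing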
# DDE Tn6 FP inh: DD(E)-Tn6 binding inhibition, primary FP screen | P02675 | Fibrin DD(E) TRITC-Tn6 fluorescence polarization displacement | inhibition, % at 8.3 µM | 370,000 tested, 0.21% active | AID 720509;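 active means inhibition above a per-campaign cutoff: mean of compounds within control limits plus 3 SD, cut at about 15% in these data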;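 further: 0% = median of all compound wells on the plate and 100% = blocking peptide control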
# TAG inh: inhibitors of triacylglycerol accumulation. 230,000 tested, 0.66% active. H9c2 cells, Nile Red lipid (TAG) fluorescence; cells loaded with 200 µM oleic acid. inhibition, % at 12.5 µM;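 active means pattern-corrected inhibition of lipid staining of at least 50% with the nuclear-stain viability signal not falling by more than 50%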;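 further: 0% = DMSO wells and 100% = triacsin C control wells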
# Cardio protect: modulators protecting cardiomyocytes from myocardial damage | protection from H2O2 cell death, % at 20 µM | 360,000 tested, 0.63% active | H9c2 cardiomyocytes, H2O2 injury protection, ATPLite, 2 h;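 active means compounds giving at least 50% protection of heart cells from peroxide-induced death in the single-dose screen, raw or plate-pattern-corrected value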;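 further: 0% = DMSO wells with peroxide and 100% = DMSO wells without peroxide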
# DAGLB inhibitor: diacylglycerol lipase beta (human) inhibition | Q8NCG7 | HEK293T DAGLB membrane lysate, EnzChek fluorogenic substrate | inhibition, % at 5.17 µM | 340,000 tested, 0.059% active; in the data active means inhibition above about 34%;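 further: 0% = enzyme with vehicle and 100% = wells lacking enzyme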
# Starred values were filed as active, the others as inactive; . = not tested or not shown. Hits are enriched below; roughly 1.4% of the tested compounds scored in any of these assays.
SMILES,MT1-MMP act inh,Tn7 DDE FP,DDE Tn6 FP inh,TAG inh,Cardio protect,DAGLB inhibitor
Cc1c(C(=O)N/N=C/c2ccc(O)c(Br)c2)sc(N)c1C#N,-53,3,-17,.,70*,0
Cc1ccc(-c2c(NC(=O)C3CC3)nc3ncccn23)cc1,.,1,-5,.,.,.
CCCC(c1nnnn1C(C)(C)CC)N(CCCO)Cc1cc2cc(C)cc(C)c2[nH]c1=O (centres undefined),-6,-4,7,-37,59*,1
O=c1[nH]cc(N=Cc2cc(Cl)cc(Cl)c2O)c(=O)[nH]1,1,-3,0,4,49*,5
CC1(C(=O)Nc2nccs2)CCN1C(=O)C1(c2ccccc2)CC1 (centres undefined),-2,-7,1,-17,1,.
CC(=O)Cn1ncc(Br)c(Br)c1=O,-17,-4,5,61*,-24,-1
CCOc1ccc(CCNC(=O)CN2CCN(Cc3ccc(F)cc3)C2=O)cc1OCC,1,-5,0,33,4,0
Cc1ccccc1CN1CCCCC(NC(=O)c2cccc([N+](=O)[O-])c2)C1=O (centres undefined),.,-2,4,.,.,.
Cc1nc(N2CCN(S(=O)(=O)c3cccc4nonc34)CC2)c2c3c(sc2n1)CCCC3,-7,-2,-2,.,49*,0
CC(C)N(C(=O)c1ccc(Cc2cn(C)c3ccccc23)nc1)C(C)C,4,-1,7,-9,5,.
O=C(NCCCN1CCOCC1)/C(=C/c1ccc(-c2cccc([N+](=O)[O-])c2)o1)NC(=O)c1ccccc1,-3,0,-3,17,21,3
NC(=S)NN=Cc1nccc2ccccc12,5,-11,2,14,22,2
CCOC(=O)c1nc(Nc2ccc(C(C)=O)cc2)c2ccccc2n1,5,-2,-3,16,82*,0
CC1Cc2ccccc2C(=O)N1 (centres undefined),5,2,2,-16,97*,0
Cc1onc(-c2ccccc2Cl)c1C(=O)NCC(=O)O,1,2,-10,1,2,-3
C#CCN(C[C@@H]1[C@@H](OC(=O)NCc2ccccc2F)[C@@H](OC(=O)NCc2ccccc2F)Cn2c(=O)n(CCCCCC)c(=O)n21)S(=O)(=O)c1ccc(C)cc1,4,2,-1,24,-3,-4
COc1ccc(CC(=O)NCc2ccc3c(c2)cc(C)n3C)cc1,.,4,-3,25,7,5
CNC[C@H](Cc1ccccc1)NC[C@@H](Cc1cccc2ccccc12)NCCc1ccc(C)cc1,-9,3,-2,138*,-22,-13
Cc1cc(C(=O)COc2ccccc2C(N)=O)c(C)n1C,3,-4,1,-2,52*,0
COc1ccc(CNn2c(-c3cccs3)nc3ccccc3c2=O)cc1OC,7,-8,-2,-18,67*,-6
O=Nc1ccc(O)c2ncccc12,-11,-2,-5,67*,-8,-1
CCN(CC)c1ccc2cc(NC(=O)CCC(=O)O)c(=O)oc2c1,-24,10,44*,.,-16,-8
CN(c1ccccc1)c1ncnc2c1ncn2C,-1,-4,3,5,0,-1
O=C(Cc1n[nH]c(=O)c2ccccc12)NCc1ccc(Cl)cc1,4,-7,4,-3,67*,2
COCCNC(=O)COC(=O)c1ccc(OCC(=O)Nc2ccccc2OC)c(OC)c1,0,-1,-5,2,56*,2
SMILES,MT1-MMP act inh,Tn7 DDE FP,DDE Tn6 FP inh,TAG inh,Cardio protect,DAGLB inhibitor
Nc1ccc2nc3c(=O)n(CCc4ccccc4)c(=O)[nH]c3nc2c1,-142,8,-1,-9,13,.
Cc1ccccc1OCC(O)Cn1c(Br)nc2c1c(=O)[nH]c(=O)n2C (centres undefined),-1,2,5,9,41,1
Cc1cccc(C(=O)N/N=C2\CS(=O)(=O)N(C)c3ccsc32)c1,3,6,-19,13,64*,2
O=C1C=C(N2CCCCC2)c2ccccc2C1=O,-4,0,1,125,-12,.
C[C@H](CO)N1C[C@H](C)[C@@H](CN(C)C(=O)Nc2ccc(C(F)(F)F)cc2)Oc2ccc(NC(=O)Nc3ccc(C(F)(F)F)cc3)cc2C1=O,20,0,31*,44,0,1
CC1(C)CC(=O)C=C(NNC(=O)c2cccnc2)C1,-1,9,5,-16,2,.
Oc1ccc(Br)cc1C=Nc1ccc2c3c(cccc13)CC2,-175,8,10,.,87*,-11
O=c1[nH]n(CC2COC3(CCCCC3)O2)c(=O)c2ccccc12 (centres undefined),11,5,4,.,52*,-2
CCOC(=O)Cc1nc(N2CCN(C=O)CC2)c2c(C)c(C(=O)OCC)sc2n1,.,-4,0,.,.,.
CC(=O)NCc1ccc(-c2csc(NC(=O)CCc3nc4ccccc4c(=O)[nH]3)n2)s1,-3,-1,-8,7,90*,0
COc1ccc2c3c(cccc13)C(=O)CC2,-10,21*,36*,.,2,-147
COc1cccc(C2c3cc4c(cc3OC(N3CCOCC3)C2C)OCO4)c1O (centres undefined),-4,8,-2,-8,3,0
O=C(COc1ccccc1)NCC(=O)N/N=C/c1ccc(O)cc1O,8,2,4,5,60*,1
COc1ccc(-c2cn3cccnc3n2)cc1NC(=O)c1ccc(Br)o1,5,-5,-4,.,58*,-2
COc1ccc2cc3cc(C(=O)Nc4ccccc4N4CCN(C)CC4)oc3nc2c1,-20,2,-3,53*,-22,-3
CC(=O)c1ccc(N2CCN(C(=O)C3CCCN(c4ncnc5c4nc4n5CCCCC4)C3)CC2)cc1 (centres undefined),3,3,1,.,55*,1
Nn1c(SCc2cccc3ccccc23)nnc1-c1cc(-c2ccc(F)cc2)n[nH]1,.,-3,-2,.,.,.
O=C(N[C@@H](Cc1cccnc1)C(=O)N1CCC[C@H]1C(=O)NCCc1ccccc1Cl)c1ccc(Cl)cc1Cl,.,-2,-1,.,.,.
Fc1ccc(/C=N/Nc2cc(N3CCOCC3)ncn2)cc1,-12,-5,1,35,3,-2
Oc1ccc(N=Nc2ccc3c(c2)OCCO3)c2cccnc12,12,7,0,91*,12,23

# Screening data (PubChem BioAssay)
